Reference: ChEMBL document CHEMBL5321201, “Investigation of morpholine isosters for the development of a potent, selective and metabolically stable mTOR kinase inhibitor” (Eur J Med Chem, 2023)

Assays:
[1] = Toxicity in Sprague-Dawley rat assessed as increase in glucose concentration at 5 mg/kg, po measured upto 8 hrs by glucose colorimetric assay; assay type: organism-based; details: in vivo
Method in brief: (§1)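 Male SD rats dosed orally at 5 mg/kg in 20% Captisol, with vehicle controls. Plasma was taken by heart puncture at 30 min, 2, 4 and 8 h, three rats per point. Insulin was measured by rat/mouse insulin ELISA and glucose by colorimetric assay.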

[2] = Metabolic stability in Beagle dog hepatocytes assessed as half life at 5 microM incubated upto 180 mins by LC/MS analysis; assay type: ADME, cell-based, Canis lupus familiaris, Hepatocyte
Method in brief: (§2)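 Cryopreserved hepatocytes from the listed species, in suspension at 200,000 cells/well in Williams Medium E with 2 mM L-glutamine and 25 mM HEPES. Compound final 5 µM in 0.5% DMSO, sampled at 0, 15, 60, 90 and 180 min. ACN precipitation, LC-MS. Hepatocyte-free medium served as negative control and 7-ethoxycoumarin as reference; duplicates.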

[3] = target: T1, Serine/threonine-protein kinase mTOR (Homo sapiens, UniProt P42345); assay: Displacement of Alexa fluor 647-labeled kinase tracer 314 from N-terminal GST-fused truncated recombinant human mTOR (1360 to 2549 residues) assessed as inhibition constant by TR-FRET based Lanthascreen kinase activity assay
[4] = AUC (0 to 8 hrs) in Sprague-Dawley rat brain at 5 mg/kg, po administered as single dose and measured after 8 hrs by LC-MS analysis; assay type: ADME, organism-based; design: time 8 hrs, dose 5 mg/kg, route po; details: in vivo
Method in brief: (§3)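 Male Sprague Dawley rats given a single oral dose of 5 mg/kg (5 mL/kg) in 20% Captisol, pH adjusted to 3. Three rats per time point (30 min, 2, 4, 8 h); heart-puncture blood into lithium-heparin, plasma separated, brain collected. Samples precipitated with acetonitrile containing diazepam internal standard, then LC-MS quantification.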

[5] = Metabolic stability in Beagle dog hepatocytes assessed as parent compound remaining at 5 uM measured after 3 hrs by LC-MS analysis; assay type: ADME, cell-based, Canis lupus familiaris, Hepatocyte; details: read-out: Stability; method in brief: as §2
[6] = Metabolic stability in Sprague-Dawley rat hepatocytes assessed as half life at 5 microM incubated upto 180 mins by LC/MS analysis; assay type: ADME, cell-based, Hepatocyte; method in brief: as §2
[7] = target: T1, Serine/threonine-protein kinase mTOR; assay: Binding affinity to DNA-tagged mTOR (unknown origin) assessed as dissociation constant by quantitative PCR analysis
Method in brief: (§4)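 Competition binding: DNA-tagged kinases on immobilized ligand competed with an 11-point 3-fold dilution starting at 30 µM. Bound kinase quantified by qPCR of DNA tags. Kd fitted with the Hill equation (slope −1); duplicate experiments, mean reported.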

cells [8] = details: Homo sapiens, SK-OV-3, 1 h
[9] = target: Phosphatidylinositol 3-kinase catalytic subunit type 3 (Homo sapiens, UniProt Q8NEB9); assay: Binding affinity to DNA-tagged VPS34 (unknown origin) assessed as dissociation constant by quantitative PCR analysis; method in brief: as §4
[10] = target: T2, Phosphatidylinositol 4,5-bisphosphate 3-kinase catalytic subunit delta isoform (Homo sapiens, UniProt O00329); assay: Binding affinity to DNA-tagged P13kdelta (unknown origin) assessed as dissociation constant by quantitative PCR analysis; method in brief: as §4
T2 sequence (O00329 whole entry): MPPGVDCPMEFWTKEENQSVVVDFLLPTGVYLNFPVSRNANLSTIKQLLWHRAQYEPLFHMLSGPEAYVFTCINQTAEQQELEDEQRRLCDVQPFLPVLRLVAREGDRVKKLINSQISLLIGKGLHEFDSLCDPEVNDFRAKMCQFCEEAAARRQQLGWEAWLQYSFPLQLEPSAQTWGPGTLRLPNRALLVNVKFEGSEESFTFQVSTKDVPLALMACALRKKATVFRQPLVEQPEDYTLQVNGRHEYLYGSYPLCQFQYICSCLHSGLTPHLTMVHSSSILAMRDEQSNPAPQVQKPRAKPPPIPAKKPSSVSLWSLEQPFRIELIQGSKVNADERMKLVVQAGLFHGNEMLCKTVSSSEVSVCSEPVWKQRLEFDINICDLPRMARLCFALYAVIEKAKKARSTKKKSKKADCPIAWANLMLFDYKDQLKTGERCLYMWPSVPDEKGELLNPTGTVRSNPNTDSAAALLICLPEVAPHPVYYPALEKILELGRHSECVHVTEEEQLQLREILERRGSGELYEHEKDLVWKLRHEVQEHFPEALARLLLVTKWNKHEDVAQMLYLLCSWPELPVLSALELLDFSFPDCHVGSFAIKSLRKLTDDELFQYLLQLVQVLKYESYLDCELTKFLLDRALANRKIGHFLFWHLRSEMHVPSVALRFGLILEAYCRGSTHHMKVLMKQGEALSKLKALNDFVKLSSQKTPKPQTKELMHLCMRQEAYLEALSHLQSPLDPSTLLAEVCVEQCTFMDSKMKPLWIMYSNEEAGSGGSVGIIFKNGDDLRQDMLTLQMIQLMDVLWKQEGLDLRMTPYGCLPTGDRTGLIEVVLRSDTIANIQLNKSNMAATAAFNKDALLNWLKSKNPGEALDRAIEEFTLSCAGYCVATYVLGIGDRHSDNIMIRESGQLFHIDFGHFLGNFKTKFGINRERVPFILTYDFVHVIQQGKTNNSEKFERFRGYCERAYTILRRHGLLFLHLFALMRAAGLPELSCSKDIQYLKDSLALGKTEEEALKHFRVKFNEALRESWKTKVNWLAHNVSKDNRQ

[11] = target: Phosphatidylinositol 4-kinase beta (Homo sapiens, UniProt Q9UBF8); assay: Binding affinity to DNA-tagged P14kbeta (unknown origin) assessed as dissociation constant by quantitative PCR analysis; method in brief: as §4
[12] = Metabolic stability in human hepatocytes assessed as intrinsic clearance measured per million cells at 5 microM incubated upto 180 mins by LC/MS analysis; assay type: ADME, cell-based, Hepatocyte; details: read-out: CLH; method in brief: as §2
[13] = target: Phosphatidylinositol 4,5-bisphosphate 3-kinase catalytic subunit gamma isoform (Homo sapiens, UniProt P48736); assay: Binding affinity to DNA-tagged P13kgamma (unknown origin) assessed as dissociation constant by quantitative PCR analysis; method in brief: as §4
[14] = target: T3, Phosphatidylinositol 4,5-bisphosphate 3-kinase catalytic subunit alpha isoform (Homo sapiens, UniProt P42336); assay: Binding affinity to DNA-tagged P13kalpha (unknown origin) assessed as dissociation constant by quantitative PCR analysis; method in brief: as §4
[15] = target: Phosphatidylinositol 4,5-bisphosphate 3-kinase catalytic subunit beta isoform (Homo sapiens, UniProt P42338); assay: Binding affinity to DNA-tagged P13kbeta (unknown origin) assessed as dissociation constant by quantitative PCR analysis; method in brief: as §4
CYP1A2 = target: T4, CYP1A2 (Homo sapiens, UniProt P05177); assay: Stability of compound assessed as recombinant human CYP1A2-mediated drug metabolism by measuring compound remaining at 1 uM incubated for 60 mins by LC-MS analysis; assay type: ADME; details: read-out: Stability
T4 sequence (P05177 whole entry): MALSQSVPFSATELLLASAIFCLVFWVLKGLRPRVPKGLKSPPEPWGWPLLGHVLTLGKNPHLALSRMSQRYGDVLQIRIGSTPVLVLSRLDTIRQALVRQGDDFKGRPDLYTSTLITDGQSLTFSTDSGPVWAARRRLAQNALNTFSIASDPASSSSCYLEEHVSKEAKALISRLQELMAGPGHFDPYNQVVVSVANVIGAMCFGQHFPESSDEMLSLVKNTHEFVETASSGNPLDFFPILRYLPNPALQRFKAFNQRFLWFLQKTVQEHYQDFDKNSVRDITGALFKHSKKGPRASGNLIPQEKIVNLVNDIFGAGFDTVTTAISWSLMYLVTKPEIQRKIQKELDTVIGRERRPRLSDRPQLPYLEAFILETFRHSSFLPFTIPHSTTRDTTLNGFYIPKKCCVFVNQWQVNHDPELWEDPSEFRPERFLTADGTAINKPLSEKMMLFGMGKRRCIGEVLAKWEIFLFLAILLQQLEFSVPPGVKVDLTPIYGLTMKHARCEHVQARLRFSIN
Method in brief: (§5)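 Recombinant human CYP1A1 or CYP1A2 Supersomes at 25 pmol/mL, with compound at 1 µM (0.25% DMSO) and an NADP+-regenerating cofactor mix, at 37 °C. Reactions stopped with ACN plus internal standard at 0 and 60 min. Controls: melatonin for CYP1A1 and phenacetin for CYP1A2, plus no-cofactor negatives. Duplicates.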

[16] = Metabolic stability in human hepatocytes assessed as half life at 5 microM incubated upto 180 mins by LC/MS analysis; assay type: ADME, cell-based, Hepatocyte; method in brief: as §2
[17] = Metabolic stability in CD-1 mouse hepatocytes assessed as half life at 5 microM incubated upto 180 mins by LC/MS analysis; assay type: ADME, cell-based, Hepatocyte; method in brief: as §2
[18] = AUC (0 to 8 hrs) in Sprague-Dawley rat plasma at 5 mg/kg, po administered as single dose and measured after 8 hrs by LC-MS analysis; assay type: ADME, organism-based; design: dose 5 mg/kg, time 8 hrs, route po; method in brief: as §3
[19] = target: T3, Phosphatidylinositol 4,5-bisphosphate 3-kinase catalytic subunit alpha isoform; assay: Displacement of Alexa fluor 647-labeled kinase tracer 314 from recombinant N-terminal (His)6-tagged p110alpha (unknown origin) assessed as inhibition constant by TR-FRET based Lanthascreen kinase activity assay
[20] = Metabolic stability in Sprague-Dawley rat hepatocytes assessed as parent compound remaining at 5 uM measured after 3 hrs by LC-MS analysis; assay type: ADME, cell-based, Hepatocyte; details: read-out: Stability; method in brief: as §2
[21] = Metabolic stability in CD-1 mouse hepatocytes assessed as parent compound remaining at 5 uM measured after 3 hrs by LC-MS analysis; assay type: ADME, cell-based, Hepatocyte; details: read-out: Stability; method in brief: as §2
[22] = Metabolic stability in human hepatocytes assessed as parent compound remaining at 5 uM measured after 3 hrs by LC-MS analysis; assay type: ADME, cell-based, Hepatocyte; details: read-out: Stability; method in brief: as §2
[23] = Metabolic stability in Sprague-Dawley rat hepatocytes assessed as intrinsic clearance measured per million cells at 5 microM incubated upto 180 mins by LC/MS analysis; assay type: ADME, cell-based, Hepatocyte; details: read-out: CLH; method in brief: as §2
[24] = Metabolic stability in CD-1 mouse hepatocytes assessed as intrinsic clearance measured per million cells at 5 microM incubated upto 180 mins by LC/MS analysis; assay type: ADME, cell-based, Hepatocyte; details: read-out: CLH; method in brief: as §2
cells [25] = details: Homo sapiens, Karpas-1718, 72 h
cells [26] = details: Homo sapiens, SSK41, 72 h
cells [27] = details: Homo sapiens, SK-OV-3, 1 h; remark: listed apart in the source
[28] = Toxicity in Sprague-Dawley rat assessed as increase in insulin concentration at 5 mg/kg, po measured upto 8 hrs by ELISA; assay type: organism-based; details: in vivo; method in brief: as §1
CYP1A1 = target: T5, CYP1A1 (Homo sapiens, UniProt P04798); assay: Stability of compound assessed as recombinant human CYP1A1-mediated drug metabolism by measuring compound remaining at 1 uM incubated for 60 mins by LC-MS analysis; assay type: ADME; details: read-out: Stability; method in brief: as §5
T5 sequence (P04798 whole entry): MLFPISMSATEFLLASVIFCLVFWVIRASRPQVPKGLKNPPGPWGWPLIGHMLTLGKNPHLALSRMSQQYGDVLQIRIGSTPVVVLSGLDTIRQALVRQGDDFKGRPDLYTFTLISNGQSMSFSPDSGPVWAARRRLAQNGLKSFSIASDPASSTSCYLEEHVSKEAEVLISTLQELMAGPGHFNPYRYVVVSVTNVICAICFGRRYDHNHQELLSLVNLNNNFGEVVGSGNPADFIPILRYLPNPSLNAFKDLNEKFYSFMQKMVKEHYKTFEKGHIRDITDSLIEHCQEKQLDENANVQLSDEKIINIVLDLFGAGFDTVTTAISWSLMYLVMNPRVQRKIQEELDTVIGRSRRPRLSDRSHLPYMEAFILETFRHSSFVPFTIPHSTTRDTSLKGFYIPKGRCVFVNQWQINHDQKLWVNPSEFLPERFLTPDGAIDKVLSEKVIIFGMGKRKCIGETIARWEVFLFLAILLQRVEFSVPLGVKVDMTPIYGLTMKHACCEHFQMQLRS

[29] = Metabolic stability in Beagle dog hepatocytes assessed as intrinsic clearance measured per million cells at 5 microM incubated upto 180 mins by LC/MS analysis; assay type: ADME, cell-based, Canis lupus familiaris, Hepatocyte; details: read-out: CLH; method in brief: as §2
VL51 = assay: cells; details: Homo sapiens, VL51, 72 h

T3 sequence (P42336 whole entry, canonical isoform): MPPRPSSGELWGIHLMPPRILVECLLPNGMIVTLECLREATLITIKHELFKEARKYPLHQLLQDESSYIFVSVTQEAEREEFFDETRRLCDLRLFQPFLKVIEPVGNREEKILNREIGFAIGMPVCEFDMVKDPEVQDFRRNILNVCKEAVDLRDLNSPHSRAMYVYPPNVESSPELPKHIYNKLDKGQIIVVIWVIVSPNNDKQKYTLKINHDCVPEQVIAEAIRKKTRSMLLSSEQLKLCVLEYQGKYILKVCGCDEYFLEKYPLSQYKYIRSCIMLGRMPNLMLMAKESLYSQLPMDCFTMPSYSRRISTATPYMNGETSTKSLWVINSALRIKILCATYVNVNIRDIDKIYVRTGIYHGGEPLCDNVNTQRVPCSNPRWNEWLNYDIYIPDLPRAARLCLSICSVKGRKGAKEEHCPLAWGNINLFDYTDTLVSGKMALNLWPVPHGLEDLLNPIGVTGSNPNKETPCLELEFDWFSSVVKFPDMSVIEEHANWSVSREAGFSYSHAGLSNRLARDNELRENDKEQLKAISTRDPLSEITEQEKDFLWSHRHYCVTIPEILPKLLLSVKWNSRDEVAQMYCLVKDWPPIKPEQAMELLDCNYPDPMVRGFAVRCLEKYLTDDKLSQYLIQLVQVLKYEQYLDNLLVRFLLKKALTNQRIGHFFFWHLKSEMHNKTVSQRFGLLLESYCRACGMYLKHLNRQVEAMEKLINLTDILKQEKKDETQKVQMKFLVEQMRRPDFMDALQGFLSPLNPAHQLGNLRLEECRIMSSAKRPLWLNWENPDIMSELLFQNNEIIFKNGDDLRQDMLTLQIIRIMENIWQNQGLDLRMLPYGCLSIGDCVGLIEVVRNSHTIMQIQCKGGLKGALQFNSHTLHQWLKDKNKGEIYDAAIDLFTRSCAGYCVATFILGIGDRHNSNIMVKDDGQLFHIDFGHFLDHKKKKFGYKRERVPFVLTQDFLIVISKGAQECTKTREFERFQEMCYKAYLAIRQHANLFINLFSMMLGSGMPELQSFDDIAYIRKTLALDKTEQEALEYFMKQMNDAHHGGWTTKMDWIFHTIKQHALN
Sequence of Phosphatidylinositol 3-kinase catalytic subunit type 3 (Q8NEB9 whole entry, canonical isoform): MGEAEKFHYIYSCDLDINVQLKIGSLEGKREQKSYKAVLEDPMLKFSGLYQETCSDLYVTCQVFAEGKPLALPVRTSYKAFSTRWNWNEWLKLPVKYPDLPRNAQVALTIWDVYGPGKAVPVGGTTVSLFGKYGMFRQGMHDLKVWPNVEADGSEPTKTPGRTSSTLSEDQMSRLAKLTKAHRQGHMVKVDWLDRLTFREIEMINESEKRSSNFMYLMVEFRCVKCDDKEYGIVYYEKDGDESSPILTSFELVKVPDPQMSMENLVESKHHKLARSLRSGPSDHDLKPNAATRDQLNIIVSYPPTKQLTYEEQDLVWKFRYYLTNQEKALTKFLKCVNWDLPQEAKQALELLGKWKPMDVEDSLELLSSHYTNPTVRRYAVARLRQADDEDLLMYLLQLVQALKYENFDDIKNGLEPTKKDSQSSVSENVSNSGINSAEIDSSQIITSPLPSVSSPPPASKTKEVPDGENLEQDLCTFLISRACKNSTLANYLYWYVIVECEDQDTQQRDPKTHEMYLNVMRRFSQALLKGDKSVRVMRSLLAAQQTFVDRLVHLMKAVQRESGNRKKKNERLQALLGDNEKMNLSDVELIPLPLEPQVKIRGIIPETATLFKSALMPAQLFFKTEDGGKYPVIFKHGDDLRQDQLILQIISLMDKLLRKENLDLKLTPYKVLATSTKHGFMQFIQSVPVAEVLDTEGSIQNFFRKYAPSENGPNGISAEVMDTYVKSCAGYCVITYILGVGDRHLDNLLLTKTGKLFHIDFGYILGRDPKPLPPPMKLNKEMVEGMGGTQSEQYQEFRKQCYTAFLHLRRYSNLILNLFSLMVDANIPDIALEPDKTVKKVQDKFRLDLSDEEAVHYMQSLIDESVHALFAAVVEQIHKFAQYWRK
Sequence of Phosphatidylinositol 4,5-bisphosphate 3-kinase catalytic subunit gamma isoform (P48736 whole entry, canonical isoform): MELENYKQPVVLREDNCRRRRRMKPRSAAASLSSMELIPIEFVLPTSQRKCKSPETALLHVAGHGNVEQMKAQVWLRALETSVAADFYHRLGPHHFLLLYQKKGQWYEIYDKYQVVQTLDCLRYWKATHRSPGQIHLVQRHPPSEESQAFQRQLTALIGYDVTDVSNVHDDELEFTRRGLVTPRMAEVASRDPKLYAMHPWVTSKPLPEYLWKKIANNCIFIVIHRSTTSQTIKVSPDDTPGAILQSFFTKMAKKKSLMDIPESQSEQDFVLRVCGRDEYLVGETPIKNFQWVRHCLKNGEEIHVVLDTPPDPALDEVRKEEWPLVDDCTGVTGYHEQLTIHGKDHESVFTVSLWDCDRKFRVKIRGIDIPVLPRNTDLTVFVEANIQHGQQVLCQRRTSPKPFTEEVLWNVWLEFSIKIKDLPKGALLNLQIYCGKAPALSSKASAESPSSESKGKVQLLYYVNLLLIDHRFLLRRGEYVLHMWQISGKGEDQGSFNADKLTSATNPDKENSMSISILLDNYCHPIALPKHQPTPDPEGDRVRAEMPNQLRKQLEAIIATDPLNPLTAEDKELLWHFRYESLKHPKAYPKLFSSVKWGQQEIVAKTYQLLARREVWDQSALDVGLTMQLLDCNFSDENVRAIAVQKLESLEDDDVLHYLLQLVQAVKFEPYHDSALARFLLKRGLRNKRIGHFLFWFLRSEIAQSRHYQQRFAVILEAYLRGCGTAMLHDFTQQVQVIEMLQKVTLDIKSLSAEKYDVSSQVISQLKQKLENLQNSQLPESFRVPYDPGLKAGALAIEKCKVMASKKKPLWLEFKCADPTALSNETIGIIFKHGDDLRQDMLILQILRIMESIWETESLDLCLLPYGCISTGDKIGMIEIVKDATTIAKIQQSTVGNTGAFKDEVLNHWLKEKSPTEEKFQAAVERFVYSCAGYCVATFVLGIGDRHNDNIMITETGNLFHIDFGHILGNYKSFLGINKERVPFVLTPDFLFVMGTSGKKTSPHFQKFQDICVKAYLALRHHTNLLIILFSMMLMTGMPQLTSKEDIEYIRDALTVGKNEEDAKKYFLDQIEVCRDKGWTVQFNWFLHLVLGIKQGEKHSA
Sequence of Phosphatidylinositol 4-kinase beta (Q9UBF8 whole entry): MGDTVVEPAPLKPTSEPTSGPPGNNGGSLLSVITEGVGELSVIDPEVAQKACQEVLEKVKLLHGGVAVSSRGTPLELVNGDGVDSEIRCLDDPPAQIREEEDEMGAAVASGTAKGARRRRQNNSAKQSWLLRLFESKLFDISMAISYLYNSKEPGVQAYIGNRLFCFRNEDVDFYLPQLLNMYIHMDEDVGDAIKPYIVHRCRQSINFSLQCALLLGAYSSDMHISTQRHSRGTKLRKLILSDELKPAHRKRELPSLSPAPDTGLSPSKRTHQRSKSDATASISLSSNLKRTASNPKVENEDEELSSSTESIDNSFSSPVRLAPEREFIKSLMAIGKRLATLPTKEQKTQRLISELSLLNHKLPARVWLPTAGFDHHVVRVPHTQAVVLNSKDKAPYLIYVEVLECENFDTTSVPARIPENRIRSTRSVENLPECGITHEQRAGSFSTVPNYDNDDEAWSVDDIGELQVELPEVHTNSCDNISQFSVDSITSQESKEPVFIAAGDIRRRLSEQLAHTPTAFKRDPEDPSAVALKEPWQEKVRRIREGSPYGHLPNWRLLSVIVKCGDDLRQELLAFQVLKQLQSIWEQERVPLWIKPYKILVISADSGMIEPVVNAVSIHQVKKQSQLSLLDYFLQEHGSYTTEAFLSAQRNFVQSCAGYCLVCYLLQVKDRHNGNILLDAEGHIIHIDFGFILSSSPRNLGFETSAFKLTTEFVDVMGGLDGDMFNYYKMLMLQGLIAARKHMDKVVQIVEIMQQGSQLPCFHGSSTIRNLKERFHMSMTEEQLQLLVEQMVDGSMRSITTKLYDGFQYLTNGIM
Sequence of Phosphatidylinositol 4,5-bisphosphate 3-kinase catalytic subunit beta isoform (P42338 whole entry, canonical isoform): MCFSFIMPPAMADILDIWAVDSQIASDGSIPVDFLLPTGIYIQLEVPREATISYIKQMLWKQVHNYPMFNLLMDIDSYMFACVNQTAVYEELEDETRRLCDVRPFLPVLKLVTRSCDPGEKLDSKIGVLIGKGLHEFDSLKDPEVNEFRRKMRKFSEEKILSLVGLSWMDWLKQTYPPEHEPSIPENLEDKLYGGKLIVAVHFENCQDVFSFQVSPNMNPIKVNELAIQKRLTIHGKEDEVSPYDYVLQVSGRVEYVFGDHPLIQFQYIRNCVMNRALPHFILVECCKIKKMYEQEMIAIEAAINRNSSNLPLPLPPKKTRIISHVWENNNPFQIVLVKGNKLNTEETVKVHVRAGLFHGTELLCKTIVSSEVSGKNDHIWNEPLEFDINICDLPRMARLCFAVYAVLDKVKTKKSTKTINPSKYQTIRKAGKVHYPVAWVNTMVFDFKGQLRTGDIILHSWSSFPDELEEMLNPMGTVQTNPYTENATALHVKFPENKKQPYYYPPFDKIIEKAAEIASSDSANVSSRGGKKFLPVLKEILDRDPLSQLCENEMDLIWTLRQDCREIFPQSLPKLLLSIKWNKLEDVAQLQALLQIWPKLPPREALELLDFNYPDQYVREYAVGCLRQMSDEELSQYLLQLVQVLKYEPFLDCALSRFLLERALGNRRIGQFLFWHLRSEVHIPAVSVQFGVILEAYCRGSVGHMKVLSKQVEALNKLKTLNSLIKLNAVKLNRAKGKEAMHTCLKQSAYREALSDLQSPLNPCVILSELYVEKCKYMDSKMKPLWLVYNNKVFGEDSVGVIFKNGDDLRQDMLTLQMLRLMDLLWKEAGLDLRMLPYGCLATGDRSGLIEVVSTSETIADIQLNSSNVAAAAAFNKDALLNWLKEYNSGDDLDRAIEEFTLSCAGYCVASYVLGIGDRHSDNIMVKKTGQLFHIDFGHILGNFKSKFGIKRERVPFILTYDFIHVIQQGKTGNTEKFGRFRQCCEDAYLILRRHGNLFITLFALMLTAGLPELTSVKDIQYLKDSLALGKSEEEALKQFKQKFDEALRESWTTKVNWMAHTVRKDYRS

Nc1cc(C(F)F)c(-c2nc(C3CCOCC3)nc(N3C4CCC3COC4)n2)cn1
Activity [1]: Non-Toxic
half-life at 5 µM [2]: > 3 h
Ki [3]: 0.022 µM
AUC [4]: 2659 ng·h/g
remaining at 3 h, 5 µM [5]: 92.9%
half-life at 5 µM [6]: > 3 h
Kd [7]: 0.005 µM
IC50 (cells [8]): 0.171 µM
Kd [9]: 6.1 µM
Kd [10]: 15.5 µM
Kd [11]: > 30 µM
hepatocyte CLint at 5 µM [12]: 3.56 µL/min/1e6 cells
Kd [13]: 5.6 µM
Kd [14]: 0.42 µM
Kd [15]: 6.45 µM
remaining at 1 h, 1 µM (CYP1A2): 84.2%
half-life at 5 µM [16]: > 3 h
half-life at 5 µM [17]: > 3 h
AUC(0-t) at 8 h [18]: 3.76 µg·h/mL
Ki [19]: 1.14 µM
remaining at 3 h, 5 µM [20]: 62.4%
remaining at 3 h, 5 µM [21]: 74.5%
remaining at 3 h, 5 µM [22]: 59.9%
hepatocyte CLint at 5 µM [23]: 2.99 µL/min/1e6 cells
hepatocyte CLint at 5 µM [24]: 2.11 µL/min/1e6 cells
IC50 (cells [25]): 0.118 µM
IC50 (cells [26]): 0.369 µM
IC50 (cells [27]): 0.085 µM
Activity [28]: Non-Toxic
remaining at 1 h, 1 µM (CYP1A1): 53.3%
hepatocyte CLint at 5 µM [29]: 0.42 µL/min/1e6 cells
IC50 (VL51): 0.311 µM

Nc1cc(C(F)F)c(-c2nc(C3=CCOCC3)nc(N3C4CCC3COC4)n2)cn1
Ki [3]: 0.016 µM
IC50 (cells [8]): 0.199 µM
Ki [19]: 0.125 µM
IC50 (cells [25]): 0.353 µM
IC50 (cells [26]): 0.195 µM
IC50 (cells [27]): 0.094 µM
IC50 (VL51): 0.15 µM
